Source: ChEMBL document CHEMBL5230162 (RSC Med Chem, 2023)
Values after ≈ are worked out from the molar mass of the structure shown. Active and inactive are the calls of the source. The rule behind the calls is not given here.

Assays:
[1] = Solubility of the compound in water incubated for 15 mins under shaking conditions by UV spectrophotometry; format: physicochemical
[2] = Binding affinity to human ASGPR assessed as equilibrium dissociation constant by surface plasmon resonance spectroscopy
[3] = molecular target: T1, 3-hydroxy-3-methylglutaryl-coenzyme A reductase (Homo sapiens) (UniProt P04035); test: Inhibition of HMG-CoA reductase (unknown origin) in neutral aqueous media
T1 sequence (whole entry): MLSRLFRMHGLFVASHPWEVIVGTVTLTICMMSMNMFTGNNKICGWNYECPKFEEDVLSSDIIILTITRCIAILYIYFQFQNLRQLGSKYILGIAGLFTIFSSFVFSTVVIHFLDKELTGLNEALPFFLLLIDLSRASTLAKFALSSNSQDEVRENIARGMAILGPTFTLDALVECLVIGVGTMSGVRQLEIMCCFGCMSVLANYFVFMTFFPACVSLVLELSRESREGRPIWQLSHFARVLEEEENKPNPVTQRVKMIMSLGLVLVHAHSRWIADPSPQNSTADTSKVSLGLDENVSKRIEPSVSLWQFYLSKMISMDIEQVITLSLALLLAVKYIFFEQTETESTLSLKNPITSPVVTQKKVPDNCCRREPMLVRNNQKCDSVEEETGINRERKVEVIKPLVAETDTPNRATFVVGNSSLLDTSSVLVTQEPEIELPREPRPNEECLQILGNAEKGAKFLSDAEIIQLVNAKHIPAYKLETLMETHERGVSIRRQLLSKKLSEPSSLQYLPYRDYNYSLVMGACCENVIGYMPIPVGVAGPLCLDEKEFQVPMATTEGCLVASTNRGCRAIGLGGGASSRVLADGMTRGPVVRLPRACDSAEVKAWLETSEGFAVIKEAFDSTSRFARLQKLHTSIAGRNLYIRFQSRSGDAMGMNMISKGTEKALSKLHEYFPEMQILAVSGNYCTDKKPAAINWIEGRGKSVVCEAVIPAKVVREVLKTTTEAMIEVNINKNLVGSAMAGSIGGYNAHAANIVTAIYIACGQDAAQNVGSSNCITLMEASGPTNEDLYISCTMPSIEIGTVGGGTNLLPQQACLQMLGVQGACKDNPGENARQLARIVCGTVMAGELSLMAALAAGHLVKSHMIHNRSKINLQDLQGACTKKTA
Procedure, shortened: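 HMG-CoA reductase kit assay. Compounds were 0.1 mM working solutions made from 0.01 M DMSO stocks diluted in water; 2 μL of each added per well. NADPH consumption followed as absorbance at 340 nm every 20 s for up to 10 min. Activity calculated from the NADPH extinction coefficient. Run in triplicate.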

[4] = Stability of the compound in acetate buffer at pH 5 measured for 24 hrs by HPLC-MS analysis; format: physicochemical; conditions: pH 5, 24 h
Procedure, shortened: (§1)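 Incubated at 37 °C. Aliquots taken at 0, 0.5, 1, 2, 4, 8 and 24 h and quenched in cold methanol, stored at −20 °C, centrifuged, and the supernatant analysed by HPLC-MS.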

[5] = molecular target: T1, 3-hydroxy-3-methylglutaryl-coenzyme A reductase (Homo sapiens); test: Inhibition of HMG-CoA reductase (unknown origin) in presence of cathepsin B
Procedure, shortened: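 Compound (40 μM final) incubated for 24 h at 37 °C with recombinant cathepsin B (30 nM final) in 0.1 M sodium acetate pH 3.6, 100 mM NaCl, 1 mM EDTA, 0.6% DMSO. 5 μL of the mixture then tested in the HMG-CoA reductase kit assay: absorbance at 340 nm every 20 s for up to 10 min, in triplicate. Controls: enzyme-only buffer and compound without protease.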

[6] = Solubility of the compound in water incubated for 15 mins under shaking conditions by UV spectrophotometry relative to atorvastatin; format: physicochemical; conditions: buffer, 0.25 h
Procedure, shortened: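 Excess compound shaken strongly in 1 ml water for 15 min, then filtered or centrifuged. 50 μL of the saturated solution diluted into 1 mL methanol. Absorbance read at 290 nm and concentration taken from standard curves.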

[7] = Stability of the compound in acetate buffer at pH 5 measured after 24 hrs by HPLC-MS analysis; format: physicochemical; conditions: pH 5, 24 h; procedure, shortened: as §1
[8] = Stability of the compound in PBS buffer at pH 7.4 measured after 24 hrs by HPLC-MS analysis; format: physicochemical; conditions: pH 7.4, 24 h; procedure, shortened: as §1

Row | Compound | solubility at 0.25 h [1] [µM] | Kd [2] [nM] | inhibition (active/not active) [3] | Stability [4] | inhibition [5] | fold change (FC) [6] | Stability [7] | Stability [8]
1 | CC(=O)N[C@@H]1[C@@H](O)[C@@H](O)[C@@H](CO)O[C@H]1n1cc(COC(=O)C[C@H]2C[C@@H](CCn3c(-c4ccc(F)cc4)c(-c4ccccc4)c(C(=O)Nc4ccccc4)c3C(C)C)OC(C)(C)O2)nn1 | 30 (≈ 26.5 µg/mL) | 0.15 | – | – | – | – | – | –
2 | CC(=O)N[C@@H]1[C@@H](O)[C@@H](O)[C@@H](CO)O[C@H]1n1cc(COC(=O)C[C@H](O)C[C@H](O)CCn2c(-c3ccc(F)cc3)c(-c3ccccc3)c(C(=O)Nc3ccccc3)c2C(C)C)nn1 | 200 (≈ 169 µg/mL) | 48 | Active | Stable | – | – | – | –
3 | CC[C@H](C)C(=O)O[C@H]1C[C@H](O)C=C2C=C[C@H](C)[C@H](CC[C@@H](O)C[C@@H](O)CC(=O)O)[C@H]21 | – | – | – | – | Active | – | – | –
4 | CC(=O)N[C@H]1[C@H](OCCn2cc(COC(=O)C[C@H]3C[C@@H](CCn4c(-c5ccc(F)cc5)c(-c5ccccc5)c(C(=O)Nc5ccccc5)c4C(C)C)OC(C)(C)O3)nn2)O[C@H](CO)[C@H](O)[C@@H]1O | 50 (≈ 46.4 µg/mL) | 0.33 | Active | – | – | – | – | –
5 | CC(=O)N[C@H]1[C@H](OCCNC(=O)C[C@H](O)C[C@H](O)CCn2c(-c3ccc(F)cc3)c(-c3ccccc3)c(C(=O)Nc3ccccc3)c2C(C)C)O[C@H](CO)[C@H](O)[C@@H]1O | 430 (≈ 346 µg/mL) | 69 | – | – | – | 4 | – | –
6 | CC(=O)N[C@@H]1[C@@H](O)[C@@H](O)[C@@H](CO)O[C@H]1n1cc(CNC(=O)C[C@H](O)C[C@H](O)CCn2c(-c3ccc(F)cc3)c(-c3ccccc3)c(C(=O)Nc3ccccc3)c2C(C)C)nn1 | 450 (≈ 379 µg/mL) | 113 | inactive | – | Active | 4 | Stable | Stable
7 | CC(=O)N[C@@H]1[C@@H](O)[C@@H](O)[C@@H](CO)O[C@@H]1O | – | 4500 | – | – | – | – | – | –
8 | CC(=O)N[C@H]1[C@H](OCCn2cc(CNC(=O)C[C@H](O)C[C@H](O)CCn3c(-c4ccc(F)cc4)c(-c4ccccc4)c(C(=O)Nc4ccccc4)c3C(C)C)nn2)O[C@H](CO)[C@H](O)[C@@H]1O | 540 (≈ 478 µg/mL) | 161 | inactive | – | Active | 5 | Stable | Stable
9 | CC(=O)N[C@H]1[C@H](OCCn2cc(COC(=O)C[C@H](O)C[C@H](O)CCn3c(-c4ccc(F)cc4)c(-c4ccccc4)c(C(=O)Nc4ccccc4)c3C(C)C)nn2)O[C@H](CO)[C@H](O)[C@@H]1O | 320 (≈ 284 µg/mL) | 79 | – | Stable | – | – | – | –
